Assay results from different studies.
Compare with care: the assays were run in different laboratories.
Target: Mitogen-activated protein kinase kinase kinase 11 (MAP3K11, Homo sapiens, UniProt Q16584)

C#Cc1cc(-c2cc(Nc3nc(N[C@@H](C)c4ccc(F)cn4)ncc3Cl)n[nH]2)ccc1C=O
inhibition (enzyme activity; inhibitor; 0.2 µM): 72.5%

CC(C)S(=O)(=O)c1ccc2nccc(Nc3ccc4sc(C5CCCC5)nc4c3)c2c1
activity vs control (enzyme activity; inhibitor; 1 µM): 98%

C=CC(=O)N1CCC([C@@H]2CCNc3c(C(N)=O)c(-c4ccc(Oc5ccccc5)cc4)nn32)CC1
inhibition (enzyme activity; inhibitor; 1 µM): 0%

CN1CCN(C(=O)c2ccc(NC(=O)Nc3ccc(N(C)c4ccnc(Nc5ccc(CS(C)(=O)=O)cc5)n4)cc3)cc2)CC1
remaining binding (binding; 1 µM): 91%

C=CC(=O)N1CCC[C@@H](n2nc(-c3ccc(Oc4ccccc4)cc3)c3c(N)ncnc32)C1
inhibition (enzyme activity; inhibitor; 1 µM): 0%

COc1ccc2[nH]c3c4[nH]c5ccc(OC)cc5c4c4c(c3c2c1)C(=O)NC4=O
remaining binding (binding; 1 µM): 5.6%

CCCCC(=O)Nc1ccc(-c2ccc3ncn(CCC)c(=O)c3c2)cn1
remaining binding (binding; competition with immobilised ligand; 0.5 µM): 82%

C1=C/COCc2cc(ccc2OCCN2CCCC2)Nc2nccc(n2)-c2cccc(c2)COC/1
remaining signal (cell-free assay; 0.1 µM): 100%
